Sampled rows, rich in hits. Any-hit rate of the full collection: about 1.8%.
CHRM5 PAM = human M5 muscarinic receptor positive allosteric modulators, primary screen, CHO-K1 cells, Fluo-8 calcium fluorescence; CHO-K1 hM5, ACh EC20 PAM; 0% = ACh EC20, 100% = ACh EC100; activation, % at 3 µM; actives 0.3% (n = 360,000);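 active = activation above the run cutoff, the mean activation of all test compounds plus 3 SD, cut at about 18% in these data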
Target sequence (P08912 whole entry, looked up): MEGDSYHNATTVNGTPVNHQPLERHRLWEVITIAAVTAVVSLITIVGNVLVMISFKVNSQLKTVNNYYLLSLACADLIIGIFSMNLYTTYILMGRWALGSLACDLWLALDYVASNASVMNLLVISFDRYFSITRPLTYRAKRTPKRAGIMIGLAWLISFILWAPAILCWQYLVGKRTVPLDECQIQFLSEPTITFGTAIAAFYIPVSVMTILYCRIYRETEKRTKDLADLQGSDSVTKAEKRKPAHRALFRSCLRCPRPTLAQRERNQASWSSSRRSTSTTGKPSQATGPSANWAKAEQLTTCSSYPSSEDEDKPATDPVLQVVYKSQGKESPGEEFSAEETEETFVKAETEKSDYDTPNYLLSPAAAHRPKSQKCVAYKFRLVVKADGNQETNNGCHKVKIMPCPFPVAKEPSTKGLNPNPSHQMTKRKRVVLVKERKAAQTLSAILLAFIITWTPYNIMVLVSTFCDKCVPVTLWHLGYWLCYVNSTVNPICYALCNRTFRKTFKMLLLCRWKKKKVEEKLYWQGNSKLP
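Assay system – human M5 receptor in CHO-K1 cells · Read-out – % activation, ACh-normalized · Technique – Fluo-8 calcium fluorescence · Dosing – single-point, 3 µM nominal · Incubation – Fluo-8 loading 80 min at 37 °C plus 30 min room temperature · Repeats – singlicate, one well per test compound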
CHRM4 antagonist = human M4 muscarinic receptor antagonists, primary screen, CHO cells, Fluo-8 calcium fluorescence | actives 0.73% (n = 360,000) | AID 624125, 2012 | Muscarinic acetylcholine receptor M4 (Homo sapiens), P08173 | CHO-hM4 cells, ACh EC80 | inhibition, % at 3 µM;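 active = inhibition above its plate's cutoff, the mean inhibition of sample wells plus 3 SD, cut at about 27% in these data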
CHRM5 agonist = human M5 muscarinic receptor agonists, primary screen, CHO-K1 cells, Fluo-8 calcium fluorescence. activation, % at 3 µM. actives 0.19% (n = 360,000). AID 624037, 2012. Muscarinic acetylcholine receptor M5 (Homo sapiens), P08912. CHO-K1 hM5 cells; 0% DMSO wells, 100% maximal acetylcholine response;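 active = activation above the run's mean over test compounds plus 3 SD, cut at about 23% in these data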;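 note: signal is peak over basal fluorescence ratio across the kinetic read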
CHRM4 PAM = human M4 muscarinic receptor positive allosteric modulators, primary screen, CHO-K1 cells, Fluo-8 calcium fluorescence; Muscarinic acetylcholine receptor M4 (Homo sapiens), P08173; actives 0.4% (n = 360,000); AID 624126, 2012; activation, % at 3 µM; CHO-K1 hM4/Gqi5, ACh EC20; 0% = ACh EC20, 100% = maximal ACh;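 active = activation above its plate's cutoff, the mean activation of sample wells plus 3 SD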
CHRM4 agonist = human M4 muscarinic receptor agonists, primary screen, CHO-K1 cells, Fluo-8 calcium fluorescence | Muscarinic acetylcholine receptor M4 (Homo sapiens), P08173 | CHO-K1 hM4/Gqi5; vehicle 0%, full acetylcholine response 100% | activation, % at 3 µM | actives 0.14% (n = 360,000);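 active = activation above the run mean over all test wells plus 3 SD, cut at about 32% in these data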;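 note: peak over basal fluorescence ratio per well then scaled between controls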
M5 antag = human M5 muscarinic receptor antagonists, primary screen, CHO cells, Fluo-8 calcium fluorescence | inhibition, % at 3 µM | actives 0.59% (n = 360,000) | CHO-hM5 cells, ACh EC80 | AID 624040, 2012 | Muscarinic acetylcholine receptor M5 (Homo sapiens), P08912;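 active = inhibition above a per-plate cutoff, the mean of that plate's test compounds plus 3 SD, cut at about 27% in these data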
Numbers stand for hits; – = inactive.

SMILES	CHRM5 PAM	CHRM4 antagonist	CHRM5 agonist	CHRM4 PAM	CHRM4 agonist	M5 antag
COc1ccccc1OCCCCN1CCN(C(c2ccccc2)c2ccccc2)CC1	–	62.9	–	–	–	–
Cc1ccc(OCc2nc(-c3ccc(-n4cccc4)cc3)no2)cc1C	–	–	–	–	–	–
CC[C@@H](C(=O)[C@@H](C)[C@@H](O)[C@H](C)CCc1ccc(C)c(O)c1C(=O)O)[C@H]1O[C@](CC)([C@H]2CC[C@](O)(CC)[C@H](C)O2)C[C@@H]1C	–	–	26.9	–	71.7	–
COc1ccc(N(CC(=O)NC2CCCCCC2)S(=O)(=O)c2ccc(C)cc2)cc1OC	–	–	–	–	–	–
CC1=CC(=O)C=C(C)C1=NOS(=O)(=O)c1ccccc1	–	32	23	–	–	41
CC1(C)OC(=O)CC1C(=O)NCc1ccccc1 (stereo unspecified)	25.5	–	–	–	–	–
Cc1nc2ccccc2n1CC(=O)NCCN1CCOCC1	–	32	–	–	–	–
COc1cc(/C=C(/C#N)C(=O)NC(C)c2ccccc2)cc(OC)c1O (stereo unspecified)	–	–	–	–	33	–
Cc1ccc(CN2CCC(CNC(=O)C3CCCN(c4ncnc5c4nc4n5CCCCC4)C3)CC2)cc1 (stereo unspecified)	–	38.4	–	–	–	–
O=C(CC[C@H]1O[C@@H](n2cnc3c(NC(=O)c4ccccc4)ncnc32)[C@H](O)[C@@H]1O)NCCCN1CCCC1=O	–	–	–	–	–	–
Cc1c(NC(=O)c2cc(-c3cccs3)nc3ccccc23)c(=O)n(-c2ccccc2)n1C	–	–	–	–	–	27
COc1ccc(N2C(=O)c3ccccc3NC(=O)C2C(=O)Nc2ccc3c(c2)OCCO3)cc1 (stereo unspecified)	–	–	–	–	–	–
CCCCCCCCCn1ccc(=N)cc1	–	30.3	–	–	–	–
CC(C)(C)C(=O)NC(=S)NNC(=O)c1ccc(-c2ccccc2)cc1	–	98	101	–	141	97
O=C(COC(=O)C1CCCC1)NCc1ccc(Cl)cc1	–	–	–	–	–	–
Nc1ncnc2c1ncn2C1CCCO1 (stereo unspecified)	–	–	28	–	–	–
CCOC(=O)c1ccccc1-n1c(C)cc(C2N=C(N)Nc3nc4ccccc4n32)c1C (stereo unspecified)	–	59.6	–	–	–	–
S=C(c1ccc(-c2ccc(Cl)cc2Cl)o1)N1CCCC1	22.1	–	–	–	–	–
COC(=O)c1ccc(CN2CCc3ccccc32)cc1	–	–	–	–	–	–
Cc1c(C(=O)OCC(=O)NCc2ccc3c(c2)OCO3)cccc1[N+](=O)[O-]	–	–	–	–	–	–
CCN1CCCC(OC(=O)C(c2ccccc2)c2ccccc2)C1 (stereo unspecified)	–	32	–	–	–	57
CCOC(=O)c1c(NC(=O)CSc2nnc(-c3ccc(C)cc3)o2)sc(C(C)=O)c1C	–	–	–	–	–	–
Nc1nc2ccc(Cl)cc2cc1C(=O)NCCc1ccc(Cl)cc1Cl	–	–	–	–	–	–
CC1CCCCN1C(=O)CSc1nc(-c2ccccc2)cc(=O)[nH]1 (stereo unspecified)	20	–	–	–	–	–
C=CCNC(=O)Nc1ccc2nc(C)sc2c1	–	–	–	–	–	–
SMILES	CHRM5 PAM	CHRM4 antagonist	CHRM5 agonist	CHRM4 PAM	CHRM4 agonist	M5 antag
O=c1[nH]c(C2CCN(S(=O)(=O)c3ccc4c(c3)OCCO4)CC2)nc2c1nnn2Cc1ccc(F)cc1	–	47.9	–	–	–	–
CCOC(=O)CNC(=O)c1ccc(OCC(F)(F)F)cc1	–	–	–	–	–	–
Clc1cccc(-c2nc(-c3ccc(-c4nn[nH]n4)cc3)no2)c1	–	–	–	–	–	–
CCCC(O)(CCN1CCOCC1)c1ccc(Br)cc1 (stereo unspecified)	–	43.8	–	–	–	–
COC(=O)[C@H]1[C@@H](C)N(Cc2ccccc2)C(=O)N[C@H]1c1cccc(C(F)(F)F)c1	18.5	–	–	–	–	–
CC[N+](CC)(CC)CC(=O)Nc1c(C)cccc1C	–	35	30	–	–	–
NCCCCCc1nnc(SCc2ccc(Cl)c(Cl)c2)o1	–	67.0	–	–	–	35.9
CC(=O)c1c(O)cc(C)n(-c2ccc(F)cc2)c1=O	–	–	–	–	–	–
C/C(CC(=O)Nc1ccccc1Br)=N\NC(=O)C(=O)N1CCCC1	60.7	–	–	–	–	–
COc1ccccc1-n1c(-c2ccccc2)c[n+]2c1CCc1ccccc1-2	–	33.8	–	–	–	31.0
O=C(NCC(=O)N(CC1CCCO1)C(C(=O)NC1CCCCC1)c1cccnc1)c1cccs1 (stereo unspecified)	–	–	–	–	–	–
O=C(c1ccccc1Cc1ccccc1)N1CCN(S(=O)(=O)c2ccccc2[N+](=O)[O-])CC1	–	–	–	–	–	–
O=C1c2ccccc2C(=O)N1CCC1=CCCCC1	19	–	–	–	–	–
CC1=C(C)CC(C(=O)NC2CCCC2)C(C(=O)O)C1 (stereo unspecified)	–	–	–	–	–	–
Cc1cc(-c2ccc(S(=O)(=O)N3CCN(C)CC3)s2)on1	–	–	–	–	–	35
O=C(COc1ccccc1)Nc1cccc(-c2nc3cc4ccccc4cc3[nH]2)c1	–	30	–	–	–	–
CCn1nc(C(=O)OCC(=O)N2CC(=O)Nc3ccccc32)c2ccccc2c1=O	–	–	–	22.5	–	–
S=C(NCc1ccccc1)Nc1ccc(Cl)cc1	–	–	–	–	–	–
COc1ccc2c(c1)[nH]c1c(N3CCN(Cc4ccc5c(c4)OCO5)CC3)ncnc12	–	–	–	–	–	31.5
C=C1c2cc(C)ccc2NC(=O)N1c1ccc(C)cc1	–	–	–	28.9	–	–
CC(=O)c1cc(C(=O)Nc2ccccc2C(=O)O)oc1C	–	–	–	32	–	–

High-throughput results: PubChem, The Scripps Research Institute Molecular Screening Center
